# Experimental data as given in ChEMBL document CHEMBL3585302, “Synthesis and antibacterial activities of cadiolides A, B and C and analogues” (Bioorg Med Chem, 2015).
# Activity calls are given as the source filed them. The rule behind the calls is not given here.
# Key:
# Enterococcus faecalis [1] = experiment: Antibacterial activity against Enterococcus faecalis CECT 481 assessed as inhibition of microbial growth incubated for 18 hrs by 2-fold microtiter broth dilution method; type: functional, organism-based; conditions: CECT 481, 18 h
# How it was run: (§1)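 Compounds in DMSO, ten 2-fold serial dilutions (125 down to 0.24 µg/mL tested). Bacteria at OD620 = 0.001 in Nutrient Broth mixed 1:1 with dilutions. Incubated overnight (18 h) at 28°C or 37°C according to strain. Growth read turbidimetrically at OD620. MIC is the lowest concentration giving complete growth inhibition. Triplicate runs. Tetracycline as reference.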
# Escherichia coli [2] = experiment: Antibacterial activity against Escherichia coli CECT 100 assessed as inhibition of microbial growth incubated for 18 hrs by 2-fold microtiter broth dilution method; type: functional, organism-based; conditions: CECT 100, 18 h; how it was run: as §1
# Salmonella typhi [3] = experiment: Antibacterial activity against Salmonella typhi CECT 409 assessed as inhibition of microbial growth incubated for 18 hrs by 2-fold microtiter broth dilution method; type: functional, organism-based, Salmonella enterica subsp. enterica serovar Typhi; conditions: Salmonella enterica, CECT 409, 18 h
# How it was run: (§2)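 Compounds in DMSO, ten 2-fold serial dilutions (125 down to 0.24 µg/mL), mixed 1:1 with bacteria in Nutrient Broth at OD620 = 0.001. Incubated overnight (18 h) at 28 or 37 °C depending on strain. Growth read turbidimetrically at OD620; MIC is the lowest concentration completely inhibiting growth, per CLSI. Triplicate runs; tetracycline reference.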
# Staphylococcus aureus [4] = experiment: Antibacterial activity against Staphylococcus aureus CECT 86 assessed as inhibition of microbial growth incubated for 18 hrs by 2-fold microtiter broth dilution method; type: functional, organism-based; conditions: CECT 86, 18 h; how it was run: as §1
# Escherichia coli [5] = experiment: Antibacterial activity against Escherichia coli CECT 405 assessed as inhibition of microbial growth incubated for 18 hrs by 2-fold microtiter broth dilution method; type: functional, organism-based; conditions: CECT 405, 18 h; how it was run: as §1
# [6] = tested on: Pectobacterium carotovorum; experiment: Antibacterial activity against Erwinia carotovora CECT 225 assessed as inhibition of microbial growth incubated for 18 hrs by 2-fold microtiter broth dilution method; type: functional, organism-based; conditions: CECT 225, 18 h; how it was run: as §1
# Bacillus cereus [7] = experiment: Antibacterial activity against Bacillus cereus CECT 148 assessed as inhibition of microbial growth incubated for 18 hrs by 2-fold microtiter broth dilution method; type: functional, organism-based; conditions: CECT 148, 18 h; how it was run: as §1
# Bacillus subtilis [8] = experiment: Antibacterial activity against Bacillus subtilis CECT 35 assessed as inhibition of microbial growth incubated for 18 hrs by 2-fold microtiter broth dilution method; type: functional, organism-based; conditions: CECT 35, 18 h; how it was run: as §1
# Bacillus cereus [9] = experiment: Antibacterial activity against Bacillus cereus CECT 148 assessed as inhibition of microbial growth at 125 ug/ml incubated for 18 hrs by 2-fold microtiter broth dilution method; type: functional, organism-based; how it was run: as §1
# Bacillus subtilis [10] = experiment: Antibacterial activity against Bacillus subtilis CECT 35 assessed as inhibition of microbial growth at 125 ug/ml incubated for 18 hrs by 2-fold microtiter broth dilution method; type: functional, organism-based; how it was run: as §1
# Enterococcus faecalis [11] = experiment: Antibacterial activity against Enterococcus faecalis CECT 481 assessed as inhibition of microbial growth at 125 ug/ml incubated for 18 hrs by 2-fold microtiter broth dilution method; type: functional, organism-based; how it was run: as §1
# [12] = tested on: Pectobacterium carotovorum; experiment: Antibacterial activity against Erwinia carotovora CECT 225 assessed as inhibition of microbial growth at 125 ug/ml incubated for 18 hrs by 2-fold microtiter broth dilution method; type: functional, organism-based; how it was run: as §1
# Salmonella typhi [13] = experiment: Antibacterial activity against Salmonella typhi CECT 409 assessed as inhibition of microbial growth at 125 ug/ml incubated for 18 hrs by 2-fold microtiter broth dilution method; type: functional, organism-based; conditions: Salmonella enterica subsp. enterica serovar Typhi; how it was run: as §2
# Escherichia coli [14] = experiment: Antibacterial activity against Escherichia coli CECT 405 assessed as inhibition of microbial growth at 125 ug/ml incubated for 18 hrs by 2-fold microtiter broth dilution method; type: functional, organism-based; how it was run: as §1
# Escherichia coli [15] = experiment: Antibacterial activity against Escherichia coli CECT 100 assessed as inhibition of microbial growth at 125 ug/ml incubated for 18 hrs by 2-fold microtiter broth dilution method; type: functional, organism-based; how it was run: as §1
# Staphylococcus aureus [16] = experiment: Antibacterial activity against Staphylococcus aureus CECT 86 assessed as inhibition of microbial growth at 125 ug/ml incubated for 18 hrs by 2-fold microtiter broth dilution method; type: functional, organism-based; how it was run: as §1
SMILES,MIC (Enterococcus faecalis [1]),MIC (Escherichia coli [2]),MIC (Salmonella typhi [3]),MIC (Staphylococcus aureus [4]),MIC (Escherichia coli [5]),MIC [6],MIC (Bacillus cereus [7]),MIC (Bacillus subtilis [8]),growth inhibition (GI) (Bacillus cereus [9]),growth inhibition (GI) (Bacillus subtilis [10]),growth inhibition (GI) (Enterococcus faecalis [11]),growth inhibition (GI) [12],growth inhibition (GI) (Salmonella typhi [13]),growth inhibition (GI) (Escherichia coli [14]),growth inhibition (GI) (Escherichia coli [15]),growth inhibition (GI) (Staphylococcus aureus [16])
O=C1O/C(=C\c2ccc(O)cc2)C(c2cc(Br)c(O)c(Br)c2)=C1C(=O)c1cc(Br)c(O)c(Br)c1,7.81 µg/mL,> 125 µg/mL,7.81 µg/mL,7.81 µg/mL,7.81 µg/mL,125 µg/mL,7.81 µg/mL,125 µg/mL,–,–,–,–,–,–,–,–
O=C1O/C(=C\c2cc(Br)c(O)c(Br)c2)C(c2cc(Br)c(O)c(Br)c2)=C1C(=O)c1ccc(O)cc1,3.9 µg/mL,> 125 µg/mL,3.9 µg/mL,3.9 µg/mL,7.81 µg/mL,125 µg/mL,3.9 µg/mL,125 µg/mL,–,–,–,–,–,–,–,–
COc1ccc(C2=C(C(=O)c3ccc(O)cc3)C(=O)O/C2=C\c2ccc(O)c(Br)c2)cc1,–,–,–,–,–,–,–,–,inactive,inactive,inactive,inactive,inactive,inactive,inactive,inactive
COc1c(Br)cc(C2=C(C(=O)c3cc(Br)c(O)c(Br)c3)C(=O)O/C2=C\c2ccc(O)cc2)cc1Br,–,–,–,–,–,–,–,–,inactive,inactive,inactive,inactive,inactive,inactive,inactive,inactive
COc1ccc(C2=C(C(=O)c3ccc(O)c(Br)c3)C(=O)O/C2=C\c2ccc(O)c(Br)c2)cc1,–,–,–,–,–,–,–,–,inactive,inactive,inactive,inactive,inactive,inactive,inactive,inactive
COc1ccc(C2=C(C(=O)c3ccco3)C(=O)O/C2=C\c2ccc(O)c(Br)c2)cc1Br,–,–,–,–,–,–,–,–,inactive,inactive,inactive,inactive,inactive,inactive,inactive,inactive
O=C1O/C(=C\c2ccc(O)c(Br)c2)C(c2ccc(O)c(Br)c2)=C1C(=O)c1ccc(O)cc1,31.2 µg/mL,15.6 µg/mL,31.2 µg/mL,31.2 µg/mL,15.6 µg/mL,125 µg/mL,15.6 µg/mL,125 µg/mL,–,–,–,–,–,–,–,–
COc1c(Br)cc(C2=C(C(=O)c3ccco3)C(=O)O/C2=C\c2ccc(O)c(Br)c2)cc1Br,–,–,–,–,–,–,–,–,inactive,inactive,inactive,inactive,inactive,inactive,inactive,inactive
COc1c(Br)cc(C2=C(C(=O)c3ccc(O)c(Br)c3)C(=O)O/C2=C\c2cc(Br)c(O)c(Br)c2)cc1Br,–,–,–,–,–,–,–,–,inactive,inactive,inactive,inactive,inactive,inactive,inactive,inactive
COc1c(Br)cc(C2=C(C(=O)c3ccc(O)c(Br)c3)C(=O)O/C2=C\c2ccc(O)c(Br)c2)cc1Br,–,–,–,–,–,–,–,–,inactive,inactive,inactive,inactive,inactive,inactive,inactive,inactive
COc1ccc(C2=C(C(=O)c3cc(Br)c(O)c(Br)c3)C(=O)O/C2=C\c2ccc(O)c(Br)c2)cc1Br,–,–,–,–,–,–,–,–,inactive,inactive,inactive,inactive,inactive,inactive,inactive,inactive
